Screens as filed in PubChem BioAssay.
In the library only some 1.6% were active in any assay of this set; here they are far more common.
NCF1 inh – inhibitors of human p47phox binding; P14598; p47phox/p22phox peptide binding, fluorescence polarization, 2 h; inhibition, % at 24.7 µM; 220,000 tested, 0.53% active;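 further: 0% = p47phox with labelled peptide and 100% = labelled peptide alone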
eIF4E 4G PPI – inhibitors of eIF4E and eIF4G interaction in translation initiation | TR-FRET eIF4E-eIF4GI(517-606) binding, 2 h | AID 782 | P63073+Q04637 | inhibition, % at 21.7 µM | 220,000 tested, 0.37% active;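 further: 0% = full FRET control wells and 100% = background wells lacking eIF4GI fragment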
p97 inhibitor – inhibitors of human p97 ATPase; P55072; inhibition, % at 8 µM; recombinant p97 ATPase, Kinase-Glo ATP luminescence, 3 h; 220,000 tested, 0.42% active; in the data active means inhibition above about 15%;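 further: 0% = DMSO vehicle and 100% = wells lacking enzyme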
Target sequence (P55072 whole entry, looked up): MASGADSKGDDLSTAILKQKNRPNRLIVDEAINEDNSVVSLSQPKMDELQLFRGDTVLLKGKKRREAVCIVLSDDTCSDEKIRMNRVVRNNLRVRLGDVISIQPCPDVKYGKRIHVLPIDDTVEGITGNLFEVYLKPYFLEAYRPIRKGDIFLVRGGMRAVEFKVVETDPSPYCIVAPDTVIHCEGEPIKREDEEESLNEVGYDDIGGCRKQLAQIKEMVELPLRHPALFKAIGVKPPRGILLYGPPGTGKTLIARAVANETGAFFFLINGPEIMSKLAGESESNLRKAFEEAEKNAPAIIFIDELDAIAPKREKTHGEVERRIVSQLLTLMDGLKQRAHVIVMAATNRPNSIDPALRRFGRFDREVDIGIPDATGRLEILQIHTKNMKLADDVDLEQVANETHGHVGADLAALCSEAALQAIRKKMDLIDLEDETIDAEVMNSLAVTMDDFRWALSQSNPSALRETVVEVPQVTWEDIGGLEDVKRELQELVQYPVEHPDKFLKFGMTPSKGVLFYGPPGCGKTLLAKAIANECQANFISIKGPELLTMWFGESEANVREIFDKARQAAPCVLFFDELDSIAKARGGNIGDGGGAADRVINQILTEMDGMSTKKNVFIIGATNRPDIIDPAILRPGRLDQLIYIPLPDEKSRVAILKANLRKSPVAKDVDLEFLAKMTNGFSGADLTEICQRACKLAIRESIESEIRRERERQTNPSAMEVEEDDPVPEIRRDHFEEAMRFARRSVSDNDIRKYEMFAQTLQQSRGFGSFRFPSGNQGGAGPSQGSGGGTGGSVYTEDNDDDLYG
TbMetRS inhib – blocks T. brucei methionyl-tRNA synthetase activity | purified T. brucei MetRS, ATP depletion, Kinase-Glo luminescence | AID 624268 | 360,000 tested, 0.4% active | inhibition, % at 11.9 µM;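 active means inhibition above a per-plate cutoff of the control wells' mean inhibition plus 3 SD, cut at about 5.5% in these data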;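 further: 0% = DMSO wells median and 100% = median of wells with control inhibitor compound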
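Dosing: 11.9 µM compound single dose, 0.9% DMSO; Assay system: purified T. brucei MetRS enzyme; Measured by: Kinase-Glo luciferase luminescence reporting remaining unconsumed ATP; Schedule: 15 min plus 2 h at 25 °C.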
UBC9 SUMO inh – SUMOylation inhibition | 290,000 tested, 0.36% active | inhibition, % at 35 µM | HTRF SUMOylation assay, SAE1/SAE2 + UBC9, in vitro | P63279; in the data active means inhibition above about 50%, passing the limit was not always enough
14-3-3 Bad inh – disrupts binding of bovine 14-3-3 zeta to phospho-Bad peptide | P63103 | TR-FRET 14-3-3zeta/Dy647-pBad peptide displacement, 1 h | inhibition, % at 21.7 µM | 220,000 tested, 0.71% active;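 active means inhibition above about 70%, limit read from the data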;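 further: 0% = full 14-3-3 plus peptide FRET controls and 100% = background without 14-3-3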
* marks the source's active call; other numbers are inactive results; [ ] = another dose, or the depositor's remark.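 How the source made its calls, unless noted: active means inhibition above about 30% (limit read from the data); inactive means the rest.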

For COc1ccc(C(CNC(=O)C(C)(C)Oc2ccc(Cl)cc2)N2CCOCC2)cc1 (centres undefined) the results were TbMetRS inhib -0.5.
Screening NS(=O)(=O)c1cccc(NC(=O)CCSc2ccccc2Cl)c1 returned NCF1 inh -3.1, eIF4E 4G PPI 14.3, p97 inhibitor 4.8, TbMetRS inhib 0.1, UBC9 SUMO inh -2.1 and 14-3-3 Bad inh 0.6.
O=C(COc1ccc(/C=N/NC(=O)c2cc3ccccc3o2)cc1Cl)Nc1ccccc1 was read as NCF1 inh 19.6, eIF4E 4G PPI -36.2, p97 inhibitor 8.2, TbMetRS inhib -0.6, UBC9 SUMO inh -10.2 and 14-3-3 Bad inh 79.0*.
For CCC(NC(=O)c1cncc(Br)c1)c1ccccc1 (centres undefined) the results were TbMetRS inhib -0.9.
`O=C(O)c1ccc(N2C(=O)/C(=C/c3ccc(-c4ccc([N+](=O)[O-])cc4)o3)C=C2c2ccccc2)cc1` gave NCF1 inh -38.9, eIF4E 4G PPI 76.4*, p97 inhibitor 5.2, TbMetRS inhib 0.2, UBC9 SUMO inh 39.8 and 14-3-3 Bad inh 93.7*.
`CNC(=O)c1nnn(Cc2ccccc2)c1NC(=O)C(F)(F)F` gave NCF1 inh -14.5, eIF4E 4G PPI -6.9, p97 inhibitor -1.4, TbMetRS inhib -0.2, UBC9 SUMO inh 26.1 and 14-3-3 Bad inh 77.2*.
`CCCOc1ccc(N)cc1N` gave NCF1 inh 1.9, eIF4E 4G PPI 13.9, p97 inhibitor 12.9, TbMetRS inhib 0.1, UBC9 SUMO inh 43.4 and 14-3-3 Bad inh 92.3*[fluorescence artefact?].
`Cc1ccc(C)c(OCC(=O)Nc2nonc2NC(=O)COc2cc(C)ccc2C)c1` gave NCF1 inh -14.1, eIF4E 4G PPI 0.8, p97 inhibitor 0.2, TbMetRS inhib -0.5, UBC9 SUMO inh 56.7* and 14-3-3 Bad inh 11.3.
Cc1[nH]n(-c2ccccc2)c(=O)c1CCOC(=O)c1cccc(C(F)(F)F)c1 was read as NCF1 inh -0.5, eIF4E 4G PPI -1.4, p97 inhibitor 1.2, TbMetRS inhib -0.7, UBC9 SUMO inh -42.9 and 14-3-3 Bad inh -5.5.
COC(C[C@@H](O)CC(=O)COCc1ccccc1)OC was read as NCF1 inh 4.5, eIF4E 4G PPI -4.8, TbMetRS inhib -0.3, UBC9 SUMO inh 23.3 and 14-3-3 Bad inh 7.2.
O=C(O)c1cc2cccc(S(=O)(=O)N3CCOCC3)c2cc1O was read as NCF1 inh 4.3, eIF4E 4G PPI -1.2, p97 inhibitor 3.9, TbMetRS inhib 0.4, UBC9 SUMO inh 51.8* and 14-3-3 Bad inh 3.3.
Screening Oc1oc(-c2ccccc2)nc1C=Nc1ccccc1 returned NCF1 inh 43.7*, eIF4E 4G PPI -1.2, p97 inhibitor 3.2, TbMetRS inhib 1.1, UBC9 SUMO inh 19.1 and 14-3-3 Bad inh 11.9.
Cc1nn(C)cc1C(C)NC(=O)c1cc(COc2ccc(F)c(F)c2)on1 (centres undefined) was read as TbMetRS inhib -0.3 and UBC9 SUMO inh -2.4.
Screening CCC(=O)NC1=C(NC(C)c2ccccc2)C(=O)c2ccccc2C1=O (centres undefined) returned NCF1 inh -0.9, eIF4E 4G PPI 0.9, p97 inhibitor -6.3, TbMetRS inhib 0.1, UBC9 SUMO inh -15.5 and 14-3-3 Bad inh 15.8.
Cc1ccc(-c2nc3cc(C)c(Br)c(C)n3c2Cc2ccsc2)cc1 was read as TbMetRS inhib -0.4.
Cc1ccc(NC(=O)c2noc3c2CCc2ccccc2-3)cc1 was read as NCF1 inh -15.4, eIF4E 4G PPI 8.4, p97 inhibitor -7.2, TbMetRS inhib -1.1, UBC9 SUMO inh 2.7 and 14-3-3 Bad inh -5.5.
COc1ccc(OC)c(N)c1 was read as NCF1 inh 106.3*, eIF4E 4G PPI -6.7, p97 inhibitor 2.2, TbMetRS inhib 0.5, UBC9 SUMO inh 5.4 and 14-3-3 Bad inh 33.1.
For N=C1/C(=C\c2ccc(-c3cccc(C(=O)O)c3)o2)C(=O)N=C2SC=C(c3ccccc3)N12 the results were NCF1 inh -38.2, eIF4E 4G PPI 64.7*, p97 inhibitor 9.0, TbMetRS inhib 0.1, UBC9 SUMO inh 32.9 and 14-3-3 Bad inh 94.4*.
For O=C1CC(SCCc2nc3ccccc3[nH]2)C(=O)N1c1ccc(Cl)cc1 (centres undefined) the results were NCF1 inh -30.5, eIF4E 4G PPI -1.8, p97 inhibitor 7.0, TbMetRS inhib 21.2*, UBC9 SUMO inh -16.4 and 14-3-3 Bad inh 0.4.
For c1ccc2[nH]c(SN3CCOCC3)nc2c1 the results were NCF1 inh 21.9, eIF4E 4G PPI 43.6*[fluorescence artefact?], p97 inhibitor 2.2, UBC9 SUMO inh -2.6 and 14-3-3 Bad inh 13.1.
Cc1cc(C)c2c(N)c(C(=O)c3ccc(Cl)c(Cl)c3)sc2n1 was read as NCF1 inh 14.4, eIF4E 4G PPI 16.1, p97 inhibitor 3.5, TbMetRS inhib -0.6, UBC9 SUMO inh 4.7 and 14-3-3 Bad inh 82.5*.
O=[N+]([O-])c1ccc(O)c(C=Nc2cccc3ccccc23)c1 was read as TbMetRS inhib 2.0 and UBC9 SUMO inh 48.0.
For c1ccc2[nH]c(CN3CCOCC3)nc2c1 the results were NCF1 inh -2.3, eIF4E 4G PPI -0.6, p97 inhibitor -0.1, TbMetRS inhib -1.1, UBC9 SUMO inh -5.1 and 14-3-3 Bad inh 2.0.
For O=C(NCCc1ccccc1F)C1CC(=O)N(c2ccc3c(c2)OCCO3)C1 (centres undefined) the results were TbMetRS inhib 0.0.
COC(=O)c1[nH]c2ccccc2c1CN1CCOCC1 was read as TbMetRS inhib -0.6 and UBC9 SUMO inh 9.1.
`O=C(CSc1nc(-c2ccc(F)cc2)nc2c1Cc1ccccc1O2)Nc1cccc(C(=O)O)c1` gave NCF1 inh -134.1, eIF4E 4G PPI 62.7*, p97 inhibitor -0.9, TbMetRS inhib -1.4, UBC9 SUMO inh inconclusive and 14-3-3 Bad inh 95.2*.
O=C(Cc1ccccc1)Nn1cnc2ccccc21 was read as NCF1 inh -5.1, eIF4E 4G PPI 3.9, p97 inhibitor -0.2, TbMetRS inhib 0.3, UBC9 SUMO inh 28.9 and 14-3-3 Bad inh 78.0*.
`COc1ccc(-c2nnc(NC(=O)CSc3ccc(Cl)cc3)s2)cc1OC` gave NCF1 inh 40.5*, eIF4E 4G PPI 2.1, p97 inhibitor 8.2, TbMetRS inhib -0.3, UBC9 SUMO inh 3.0 and 14-3-3 Bad inh 18.2.
CCCCNC(=O)CCCn1c(=S)[nH]c2cc3c(cc2c1=O)OCO3 was read as NCF1 inh -5.9, eIF4E 4G PPI 2.5, p97 inhibitor 17.3*, TbMetRS inhib 0.2, UBC9 SUMO inh 17.9 and 14-3-3 Bad inh -10.2.
